The source made the active and inactive calls. The rule behind the calls is not given here.
Columns and labels:
[1] = target: T1, NAD-dependent protein deacetylase sirtuin-1 (Homo sapiens) (UniProt Q96EB6); assay: Activation of N-terminal his-tagged human SIRT1 expressed in Escherichia coli assessed as fold activation at 10 to 100 uM using p53-acK381 as substrate in presence of NAD+; settings: filed as activator, dose 10-100 µM
T1 sequence (whole entry): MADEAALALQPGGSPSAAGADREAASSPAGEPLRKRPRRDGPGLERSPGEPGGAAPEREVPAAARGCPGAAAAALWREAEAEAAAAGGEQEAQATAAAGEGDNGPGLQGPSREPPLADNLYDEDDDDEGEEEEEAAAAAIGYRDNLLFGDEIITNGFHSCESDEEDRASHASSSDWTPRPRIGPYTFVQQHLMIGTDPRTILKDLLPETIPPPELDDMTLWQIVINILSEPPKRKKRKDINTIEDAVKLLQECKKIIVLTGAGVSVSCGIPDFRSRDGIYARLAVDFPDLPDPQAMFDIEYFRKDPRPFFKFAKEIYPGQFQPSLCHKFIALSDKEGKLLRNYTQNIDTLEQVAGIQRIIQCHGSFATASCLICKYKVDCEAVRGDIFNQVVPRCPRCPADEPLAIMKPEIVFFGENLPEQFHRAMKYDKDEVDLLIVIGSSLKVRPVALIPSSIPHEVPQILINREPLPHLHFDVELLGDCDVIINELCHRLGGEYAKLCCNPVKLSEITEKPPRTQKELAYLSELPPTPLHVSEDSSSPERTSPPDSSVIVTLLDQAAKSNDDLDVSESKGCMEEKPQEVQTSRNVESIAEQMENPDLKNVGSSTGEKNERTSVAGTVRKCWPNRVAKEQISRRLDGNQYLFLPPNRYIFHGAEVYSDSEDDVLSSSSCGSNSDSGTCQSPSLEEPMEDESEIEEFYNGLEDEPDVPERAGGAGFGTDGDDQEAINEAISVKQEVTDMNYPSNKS
Summary of the method: (§1)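 Coupled enzymatic deacylation assay (nicotinamidase/GDH-coupled, continuous): 1.5 μM recombinant Sirtuin (expressed in E. coli, Ni-NTA purified, tag removed, size-exclusion purified) with 50 μM substrate peptide and 100 μM NAD+, without or with 10 μM or 100 μM 1,4-DHP, 5% final DMSO. Activity expressed relative to no-compound control.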

[2] = target: T1, NAD-dependent protein deacetylase sirtuin-1 (Homo sapiens); assay: Activation of N-terminal his-tagged human SIRT1 expressed in Escherichia coli at 10 to 100 uM using p53-acK381 as substrate in presence of NAD+; settings: filed as activator, dose 10-100 µM
Summary of the method: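 Compound titration in the nicotinamidase/GDH-coupled deacylation assay. 1.5 μM recombinant Sirt1 (E. coli-expressed, Ni-NTA purified, tag removed, size-exclusion purified) was used with 50 μM p53-acK381 peptide and 100 μM NAD+. 1,4-DHP was added at the indicated concentrations in 5% final DMSO.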

[3] = target: NAD-dependent protein deacylase sirtuin-5, mitochondrial (Homo sapiens) (UniProt Q9NXA8); assay: Activation of N-terminal his-tagged human SIRT5 (34 to 302 residues) expressed in Escherichia coli assessed as fold activation at 10 to 100 uM using CPS1-succ537 as substrate in presence of NAD+; settings: filed as activator, dose 10-100 µM; summary of the method: as §1
Target sequence in this assay (Q9NXA8 37-310 limits assumed): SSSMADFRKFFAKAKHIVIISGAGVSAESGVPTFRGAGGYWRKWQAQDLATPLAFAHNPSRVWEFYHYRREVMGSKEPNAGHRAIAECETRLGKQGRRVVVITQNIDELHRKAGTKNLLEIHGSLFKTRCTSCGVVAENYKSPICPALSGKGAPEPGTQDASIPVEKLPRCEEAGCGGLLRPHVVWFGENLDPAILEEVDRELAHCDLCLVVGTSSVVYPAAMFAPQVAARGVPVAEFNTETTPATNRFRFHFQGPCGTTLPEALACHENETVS

[4] = target: NAD-dependent protein deacylase sirtuin-5, mitochondrial (Homo sapiens) (UniProt Q9NXA8); assay: Activation of N-terminal his-tagged human SIRT5 (34 to 302 residues) expressed in Escherichia coli assessed as fold activation at 100 uM using CPS1-succ537 as substrate in presence of NAD+; settings: filed as activator; summary of the method: as §1
Target sequence in this assay (Q9NXA8 37-310 limits assumed): as above

[5] = target: NAD-dependent protein deacylase sirtuin-5, mitochondrial (Homo sapiens) (UniProt Q9NXA8); assay: Activation of N-terminal his-tagged human SIRT5 (34 to 302 residues) expressed in Escherichia coli assessed as fold activation at 10 uM using CPS1-succ537 as substrate in presence of NAD+; settings: filed as activator; summary of the method: as §1
Target sequence in this assay (Q9NXA8 37-310 limits assumed): as above

[6] = target: T2, NAD-dependent protein deacetylase sirtuin-3, mitochondrial (Homo sapiens) (UniProt Q9NTG7); assay: Inhibition of N-terminal his-tagged human SIRT3 (114 to 380 residues) expressed in Escherichia coli at 100 uM using ACS2-acK642 as substrate in presence of NAD+ relative to control; summary of the method: as §1
T2 sequence (whole entry): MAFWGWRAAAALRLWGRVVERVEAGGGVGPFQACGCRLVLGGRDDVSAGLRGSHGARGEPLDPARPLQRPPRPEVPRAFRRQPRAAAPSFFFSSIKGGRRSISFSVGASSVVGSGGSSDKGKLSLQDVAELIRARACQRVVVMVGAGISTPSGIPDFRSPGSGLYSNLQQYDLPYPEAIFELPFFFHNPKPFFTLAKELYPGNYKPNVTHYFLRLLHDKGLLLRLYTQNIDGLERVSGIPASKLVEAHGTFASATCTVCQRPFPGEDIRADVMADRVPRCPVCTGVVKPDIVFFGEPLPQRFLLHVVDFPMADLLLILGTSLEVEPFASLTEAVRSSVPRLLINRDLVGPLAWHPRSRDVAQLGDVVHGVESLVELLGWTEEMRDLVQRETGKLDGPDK

[7] = target: T3, NAD-dependent protein deacetylase sirtuin-2 (Homo sapiens) (UniProt Q8IXJ6); assay: Inhibition of N-terminal SUMO-tagged human SIRT2 (43 to 356 residues) expressed in Escherichia coli at 100 uM using acetylated alpha tubulin-K25 as substrate in presence of NAD+ relative to control; summary of the method: as §1
T3 sequence (whole entry): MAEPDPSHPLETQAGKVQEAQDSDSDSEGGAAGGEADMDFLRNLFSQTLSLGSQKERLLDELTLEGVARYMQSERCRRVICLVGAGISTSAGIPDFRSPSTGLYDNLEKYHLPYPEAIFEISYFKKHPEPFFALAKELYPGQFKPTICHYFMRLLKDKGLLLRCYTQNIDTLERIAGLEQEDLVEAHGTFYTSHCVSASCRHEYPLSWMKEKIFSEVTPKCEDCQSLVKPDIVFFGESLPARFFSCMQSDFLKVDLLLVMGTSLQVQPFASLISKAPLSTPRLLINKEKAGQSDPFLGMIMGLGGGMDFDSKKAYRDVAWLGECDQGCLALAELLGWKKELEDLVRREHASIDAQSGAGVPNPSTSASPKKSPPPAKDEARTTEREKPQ

[8] = target: T1, NAD-dependent protein deacetylase sirtuin-1 (Homo sapiens); assay: Activation of N-terminal his-tagged human SIRT1 expressed in Escherichia coli assessed as fold activation at 100 uM using p53-acK381 as substrate in presence of NAD+; settings: filed as activator; summary of the method: as §1
[9] = target: T3, NAD-dependent protein deacetylase sirtuin-2 (Homo sapiens); assay: Activation of N-terminal SUMO-tagged human SIRT2 (43 to 356 residues) expressed in Escherichia coli assessed as deacetylation of substrate at 100 uM using acetylated alpha tubulin-K2 as substrate in presence of NAD+; settings: filed as activator; summary of the method: as §1
[10] = target: T2, NAD-dependent protein deacetylase sirtuin-3, mitochondrial (Homo sapiens); assay: Activation of N-terminal his-tagged human SIRT3 (114 to 380 residues) expressed in Escherichia coli assessed as fold activation at 100 uM using ACS2-acK642 as substrate in presence of NAD+; settings: filed as activator
Summary of the method: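 Coupled continuous enzymatic assay (nicotinamidase/GDH-linked): 1.5 µM purified Sirt3 with 50 µM ACS2-acK642 peptide and 100 µM NAD+, compound at 10 µM, 100 µM or titrated, 5% DMSO final; fold deacetylation versus no-compound control.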

[11] = target: NAD-dependent protein deacylase sirtuin-5, mitochondrial (Homo sapiens) (UniProt Q9NXA8); assay: Activation of SIRT5 in human CAPAN-1 cells assessed as decrease in GOT1 acetylation at 20 uM incubated for 24 hrs by Western blot analysis; settings: filed as activator
Target sequence in this assay (Q9NXA8 whole entry, looked up, the tested form may be a part): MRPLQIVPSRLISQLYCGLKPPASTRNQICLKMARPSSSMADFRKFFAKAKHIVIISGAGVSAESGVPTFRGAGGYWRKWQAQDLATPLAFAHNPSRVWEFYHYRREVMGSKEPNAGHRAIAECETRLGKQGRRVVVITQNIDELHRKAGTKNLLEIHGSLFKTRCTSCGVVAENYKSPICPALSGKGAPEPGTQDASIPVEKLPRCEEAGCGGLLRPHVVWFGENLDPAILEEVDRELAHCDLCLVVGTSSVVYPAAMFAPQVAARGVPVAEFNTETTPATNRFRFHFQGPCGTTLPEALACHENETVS

[12] = target: NAD-dependent protein deacylase sirtuin-5, mitochondrial (Homo sapiens) (UniProt Q9NXA8); assay: Activation of SIRT5 in human S2-013 cells assessed as decrease in GOT1 acetylation at 20 uM incubated for 24 hrs by Western blot analysis; settings: filed as activator
Target sequence in this assay (Q9NXA8 whole entry, looked up, the tested form may be a part): as above

[13] = target: NAD-dependent protein deacylase sirtuin-5, mitochondrial (Homo sapiens) (UniProt Q9NXA8); assay: Activation of human recombinant SIRT5 assessed as decrease in PDHA1-succinylation at 100 uM by Western blot analysis; settings: filed as activator
Target sequence in this assay (Q9NXA8 whole entry, looked up, the tested form may be a part): as above

[14] = target: NAD-dependent protein deacylase sirtuin-5, mitochondrial (Homo sapiens) (UniProt Q9NXA8); assay: Activation of N-terminal his-tagged human SIRT5 (34 to 302 residues) expressed in Escherichia coli assessed as desuccinylation of substrate at 100 uM using CPS1-succ537 as substrate in presence of NAD+ by Mass spectrometry analysis; settings: filed as activator
Summary of the method: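 MS-based desuccinylation assay: same components as coupled assay (1.5 μM Sirt5, 50 μM CPS1-succK537 peptide, 100 μM NAD+, 5% DMSO) but in 50 mM Na-phosphate pH 7.8 with 0.05 μg/μL PNCA to remove nicotinamide; compound at 100 μM; product and substrate peptides quantified by mass spectrometry.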
Target sequence in this assay (Q9NXA8 37-310 limits assumed): as the sequence (Q9NXA8 37-310 limits assumed) above

[15] = target: NAD-dependent protein deacylase sirtuin-5, mitochondrial (Homo sapiens) (UniProt Q9NXA8); assay: Activation of SIRT5 in human MDA-MB-231 cells assessed as decrease in GLS activity at 50 uM using TMP substrate incubated for 4 to 24 hrs; settings: filed as activator, time 4-24 hrs
Target sequence in this assay (Q9NXA8 whole entry, looked up, the tested form may be a part): as the sequence (Q9NXA8 whole entry, looked up, the tested form may be a part) above

## CCOC(=O)C1=CN(Cc2ccccc2)C=C(C(=O)OCC)C1c1ccsc1
[1]
  fold change (FC): 1.5

## CCOC(=O)C1=CN(C(=O)c2ccccc2)C=C(C(=O)OCC)C1c1ccoc1
[2]
  Activity: Active
[3]
  fold change (FC): 3

## CCOC(=O)C1=CN(C(=O)c2ccccc2)C=C(C(=O)OCC)C1c1ccc(Cl)cc1
[4]
  fold change (FC): 2
[5]
  fold change (FC): 1.2

## CCOC(=O)C1=CN(Cc2ccccc2)C=C(C(=O)OCC)C1c1ccc(-c2ccccc2)cc1
[4]
  fold change (FC): 2

## CCOC(=O)C1=CN(C(=O)c2cc(OC)c(OC)c(OC)c2)C=C(C(=O)OCC)C1c1cccc(F)c1
[2]
  Activity: Active

## CCOC(=O)C1=CN(C(=O)c2cnc3ccccc3n2)C=C(C(=O)OCC)C1c1ccccc1
[4]
  fold change (FC): 2
[1]
  fold change (FC): 1.5
[5]
  fold change (FC): 1.2

## CCOC(=O)C1=CN(Cc2ccccc2)C=C(C(=O)OCC)C1c1cncs1
[6]
  inhibition: 60%
[7]
  inhibition: 75%

## CCOC(=O)C1=CN(Cc2ccccc2)C=C(C(=O)OCC)C1c1cc2ccccc2s1
[4]
  fold change (FC): 2

## CCOC(=O)C1=CN(C(=O)c2cc(OC)c(OC)c(OC)c2)C=C(C(=O)OCC)C1c1ccoc1
[3]
  fold change (FC): 2
[8]
  fold change (FC): 2.5
[9]
  Activity: Active

## CCOC(=O)C1=CN(C(=O)c2ccccc2)C=C(C(=O)OCC)C1c1ccccc1Cl
[4]
  fold change (FC): 2

## CCOC(=O)C1=CN(Cc2ccccc2)C=C(C(=O)OCC)C1c1cccc2ccccc12
[4]
  fold change (FC): 2

## CCOC(=O)C1=CN(C(=O)c2cc(OC)c(OC)c(OC)c2)C=C(C(=O)OCC)C1c1ccc(CN2CCN(C)CC2)cc1
[3]
  fold change (FC): 2
[8]
  fold change (FC): 2.5

## CCOC(=O)C1=CN(Cc2ccccc2)C=C(C(=O)OCC)C1c1ccc2ccccc2c1
[4]
  fold change (FC): 2
[5]
  fold change (FC): 1.2

## CCOC(=O)C1=CN(Cc2cc(OC)c(OC)c(OC)c2)C=C(C(=O)OCC)C1c1ccccc1
[2]
  Activity: Active

## CCOC(=O)C1=CN(Cc2cc(OC)c(OC)c(OC)c2)C=C(C(=O)OCC)C1c1cnc2ccccc2c1
[2]
  Activity: Active

## CCOC(=O)C1=CN(C(=O)c2cc(OC)c(OC)c(OC)c2)C=C(C(=O)OCC)C1c1cccc(Cl)c1
[2]
  Activity: Active

## CCOC(=O)C1=CN(C(=O)c2ccccc2)C=C(C(=O)OCC)C1c1ccc(OC)cc1
[1]
  fold change (FC): 1.5
[5]
  fold change (FC): 1.2

## CCOC(=O)C1=CN(C(=O)c2ccccc2)C=C(C(=O)OCC)C1c1cccc(OC)c1
[4]
  fold change (FC): 2
[5]
  fold change (FC): 1.2

## CCOC(=O)C1=CN(C(=O)c2cccc3ccccc23)C=C(C(=O)OCC)C1c1ccccc1
[4]
  fold change (FC): 2

## CCOC(=O)C1=CN(C(=O)c2ccccc2)C=C(C(=O)OCC)C1c1ccccc1OC
[4]
  fold change (FC): 2

## CCOC(=O)C1=CN(Cc2ccccc2)C=C(C(=O)OCC)C1c1ccco1
[1]
  fold change (FC): 1.5

## CCOC(=O)C1=CN(Cc2ccccc2)C=C(C(=O)OCC)C1c1ccccc1
[10]
  fold change (FC): 2
[1]
  fold change (FC): 1.5

## CCOC(=O)C1=CN(C(=O)c2cnccn2)C=C(C(=O)OCC)C1c1ccccc1
[4]
  fold change (FC): 2
[5]
  fold change (FC): 1.2

## CCOC(=O)C1=CN(C(=O)c2ccccc2)C=C(C(=O)OCC)C1c1cccc(Cl)c1
[11]
  Activity: Active
[4]
  fold change (FC): 2
[12]
  Activity: Active
[13]
  Activity: Active
[5]
  fold change (FC): 1.2

## CCOC(=O)C1=CN(C(=O)c2ccccc2)C=C(C(=O)OCC)C1c1ccco1
[3]
  fold change (FC): 2

## CCOC(=O)C1=CN(C(=O)c2cc(OC)c(OC)c(OC)c2)C=C(C(=O)OCC)C1c1cccc(C)c1
[2]
  Activity: Active

## CCOC(=O)C1=CN(C(=O)c2cc(OC)c(OC)c(OC)c2)C=C(C(=O)OCC)C1c1ccco1
[3]
  fold change (FC): 2
[8]
  fold change (FC): 2.5
[9]
  Activity: Active

## CCOC(=O)C1=CN(C(=O)c2ccccc2)C=C(C(=O)OCC)C1c1ccsc1
[11]
  Activity: Active
[3]
  fold change (FC): 3
[12]
  Activity: Active
[14]
  Activity: Active
[15]
  Activity: Active
[13]
  Activity: Active

## CCOC(=O)C1=CN(C(=O)c2ccccc2)C=C(C(=O)OCC)C1c1ccc(C)cc1
[4]
  fold change (FC): 2

## CCOC(=O)C1=CN(C(=O)c2ccc3ccccc3c2)C=C(C(=O)OCC)C1c1ccccc1
[1]
  fold change (FC): 1.5

## CCOC(=O)C1=CN(C(=O)c2cc(OC)c(OC)c(OC)c2)C=C(C(=O)OCC)C1c1ccsc1
[8]
  fold change (FC): 2.5
